Measured values from paper PMC2099187 (The Journal of Cell Biology, 2007).
“And” between values parts separate entries of the source, which are not always exact repeats. Identical values can stand only once.

Key:
Format in all cases: cell-based, human
[1] = test system: HEK-CLR-RAMP1 cells; assay: CLR and RAMP1 endocytosis and recycling
Method in brief: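 Surface CLR and RAMP1 on HEK-CLR-RAMP1 cells were antibody-labelled via HA11 and Myc epitopes (1:100, 30 min, 37°C). Cells then received CGRP 100 nM for 1 h, were washed, and recovered 0–6 h in CGRP-free medium. Cells were either treated with SM-19712 10 μM (20–60 min preincubation, kept throughout) or transfected 72 h earlier with ECE-1 vs non-targeting siRNA. Confocal scoring gave % total cellular fluorescence at plasma membrane at 6 h.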

[2] = test system: HEK-CLR-RAMP1 cells; assay: CGRP-induced Ca2+ signaling, desensitization and resensitization; details: SM-19712 10 μM
Method in brief: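 HEK-CLR-RAMP1 cells were loaded with Fura-2AM; [Ca2+]i read at 37°C. Single challenge used CGRP 30 nM. For desensitization/resensitization: CGRP 100 nM or vehicle (1 h, 37°C), wash, 0–6 h recovery, CGRP 30 nM rechallenge. Variants: SM-19712 10 μM (20–60 min preincubation, kept throughout); ECE-1 or non-targeting siRNA pools, 72 h; transient ECE-1a-d-GFP. Response given as % of vehicle-treated cells, n ≥ 3.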

[3] = test system: HEK-B2R-V2RCT cells; assay: B2R-V2RCT recycling and colocalization with β-arrestin2-GFP; details: 2 h recovery, SM-19712 10 μM
Method in brief: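 HEK cells stably expressing HA-tagged B2R or B2R-V2RCT were transiently transfected with β-arrestin2-GFP. Surface receptors were labelled with anti-HA11 (1:100, 30 min, 37°C), then given BK 100 nM for 10 min and recovered in BK-free medium (B2R 1 h; B2R-V2RCT 2 h). SM-19712 10 μM or DMSO was preincubated 20–60 min and kept throughout. Cells were PFA-fixed for confocal imaging; plasma-membrane fraction of fluorescence and colocalization coefficient (0–1) were scored in >20 cells/experiment, n ≥ 3.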

## Cc1nn(-c2ccccc2)c(NC(=O)NS(=O)(=O)c2ccc(Cl)cc2)c1C#N.[Na] [SM-19712]
[1]; 6 h recovery after CGRP 100 nM 1 h, SM-19712 10 μM, siRNA 72 h
  Inhibition of recycling of CLR (CLR at the plasma membrane): > 50%
[1]; CGRP 100 nM 1 h, wash, 6 h recovery
  Effect on localization of CLR/RAMP1 after recovery in CGRP-free medium: caused their retention in endosomes even at 6 h
[2]; CGRP 30 nM
  Effect on response to a single challenge with CGRP ([Ca2+]i): did not affect magnitude or duration
[2]
  Effect on desensitization of CGRP-induced Ca2+ signaling: did not affect desensitization
[2]; 0–6 h recovery
  Effect on resensitization of CGRP-induced Ca2+ signaling: strongly inhibited resensitization at all times
[3]
  Change of colocalization coefficient of B2R-V2RCT with β-arrestin2: twofold increase
[3]; BK 100 nM 10 min
  Effect on localization of B2R-V2RCT during recovery: causing it retention in endosomes with β-arrestin2
  Reduction of recycling of B2R-V2RCT: ~50% and > 50%
